Reference: publication PMC8742645 (Clinical and Translational Science, 2021)
Several values for one entry are separate records, joined by “and”; a condition that tells them apart may be missing. Equal values may be shown once. Read-outs that look alike come from different tables or passages of the source. Marks after values point to notes of the source that are not given here.

Legend:
[1] = format: in vivo, human; conditions: for Vd: 100 µg; for half-life / Tmax: whole blood; for half-life: t 1/2, arithmetic mean; for Tmax: po
Summary of the method: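 Healthy adults, open-label single-sequence three-period crossover. Oral doses: 50 mg alone (day 3, 1 h after 240 ml 10% glucose), 20 mg 1 h after 240 ml grapefruit juice, and 20 mg 1 h after the second ritonavir 100 mg dose. Stable-isotope-labelled i.v. microtracer 100 µg given 2 h post-oral in periods 1 and 3. Blood measured by LC-MS/MS; dose-normalised; mixed-ANOVA geometric mean ratios.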

[2] = test system: hepatic uptake transporters; assay: Cellular uptake in suspensions of cryo-preserved human hepatocytes; format: in vitro ADME; conditions: suspended human hepatocytes
Caco-2 cells = assay: Caco-2 permeability of remibrutinib; format: in vitro ADME; conditions: Caco-2, passive
Summary of the method: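 Human Caco-2 cell system, also used to test the compound as a substrate of ATP-binding cassette efflux transporters (P-gp). Passive apparent permeability (Papp, cm/s) was taken from these experiments to predict the fraction absorbed (Fa) in the PBPK model.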

P-gp = P-gp (Homo sapiens, UniProt P08183); assay: Efflux transporter substrate assessment in Caco-2 cells; format: in vitro ADME
CYP2C19 = CYP2C19 (Homo sapiens, UniProt P33261); assay: Recombinant human CYP enzyme kinetics; format: in vitro ADME
human liver microsomes = assay: Oxidative metabolism kinetics in pooled HLM; format: in vitro ADME
[3] = Clinical DDI study: safety; format: in vivo, human
CYP2B6 = molecular target: T1, CYP2B6 (Homo sapiens, UniProt P20813); assay: Recombinant human CYP enzyme kinetics; format: in vitro ADME
T1 sequence (P20813 1-491): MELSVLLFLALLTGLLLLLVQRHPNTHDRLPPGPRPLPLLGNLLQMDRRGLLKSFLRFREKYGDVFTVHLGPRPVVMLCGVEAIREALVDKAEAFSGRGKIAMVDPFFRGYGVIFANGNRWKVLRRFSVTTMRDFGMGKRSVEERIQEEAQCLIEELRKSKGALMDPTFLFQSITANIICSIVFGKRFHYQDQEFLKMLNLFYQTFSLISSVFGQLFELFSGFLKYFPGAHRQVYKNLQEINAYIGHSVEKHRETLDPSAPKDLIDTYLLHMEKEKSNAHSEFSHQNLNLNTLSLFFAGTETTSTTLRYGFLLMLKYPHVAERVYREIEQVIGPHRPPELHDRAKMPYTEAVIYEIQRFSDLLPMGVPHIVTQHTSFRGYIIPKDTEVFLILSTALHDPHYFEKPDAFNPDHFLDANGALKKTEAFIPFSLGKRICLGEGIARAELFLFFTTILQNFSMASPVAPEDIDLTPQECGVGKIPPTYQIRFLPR

[4] = Single and multiple ascending dose study, observed PK; format: in vivo, human
CYP3A4 = CYP3A4 (Homo sapiens, UniProt P08684); format: in vitro ADME
CYP3A4/5 = assay: Correlation analysis with HLM from 16 individual donors; format: in vitro ADME, human
CYP3A5 = CYP3A5 (Homo sapiens, UniProt P20815); assay: Recombinant human CYP enzyme kinetics; format: in vitro ADME
[5] = rat in vivo; ref data on file, Novartis; cited from earlier work
[6] = DDI trial with CYP450 enzyme substrate cocktail, steady state; ref unpublished data, Schiller, Huth, Schuhler, Drollmann, Kaul, Woessner, et al. 2021; cited from earlier work
[7] = i.v., Period 1 remibrutinib alone day 3, Geo-mean (%CV)
[8] = i.v., Period 3 remibrutinib + ritonavir, Geo-mean (%CV)
[9] = oral, Period 1 alone 50 mg Day 3, Mean (SD)
[10] = oral, Period 2 20 mg + GFJ Day 5, Mean (SD)
[11] = oral, Period 3 20 mg + RTV Day 7, Mean (SD)
[12] = p.o., Period 1 remibrutinib alone, adjusted Geo-mean, 90% CI
[13] = p.o., Period 2 remibrutinib + grapefruit juice, adjusted Geo-mean, 90% CI
[14] = p.o., Period 3 remibrutinib + ritonavir, adjusted Geo-mean, 90% CI
[15] = p.o., grapefruit juice vs alone, Geo mean ratio, 90% CI
[16] = p.o., ritonavir vs alone, Geo-mean ratio, 90% CI

Chain of CYP3A4 (P08684 whole entry): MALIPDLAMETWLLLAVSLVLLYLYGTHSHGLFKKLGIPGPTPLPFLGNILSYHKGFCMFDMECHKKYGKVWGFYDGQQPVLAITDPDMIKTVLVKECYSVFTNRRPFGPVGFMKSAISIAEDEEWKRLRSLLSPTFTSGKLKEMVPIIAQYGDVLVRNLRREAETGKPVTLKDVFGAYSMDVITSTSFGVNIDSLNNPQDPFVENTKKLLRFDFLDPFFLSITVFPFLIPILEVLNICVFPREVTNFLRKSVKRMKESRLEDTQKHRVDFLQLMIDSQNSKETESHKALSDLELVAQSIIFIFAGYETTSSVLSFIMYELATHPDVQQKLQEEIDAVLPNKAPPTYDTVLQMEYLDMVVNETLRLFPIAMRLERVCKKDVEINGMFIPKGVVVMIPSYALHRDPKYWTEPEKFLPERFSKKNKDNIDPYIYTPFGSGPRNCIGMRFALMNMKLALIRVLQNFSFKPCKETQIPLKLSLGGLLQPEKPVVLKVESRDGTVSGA
Chain of CYP3A5 (P20815 whole entry): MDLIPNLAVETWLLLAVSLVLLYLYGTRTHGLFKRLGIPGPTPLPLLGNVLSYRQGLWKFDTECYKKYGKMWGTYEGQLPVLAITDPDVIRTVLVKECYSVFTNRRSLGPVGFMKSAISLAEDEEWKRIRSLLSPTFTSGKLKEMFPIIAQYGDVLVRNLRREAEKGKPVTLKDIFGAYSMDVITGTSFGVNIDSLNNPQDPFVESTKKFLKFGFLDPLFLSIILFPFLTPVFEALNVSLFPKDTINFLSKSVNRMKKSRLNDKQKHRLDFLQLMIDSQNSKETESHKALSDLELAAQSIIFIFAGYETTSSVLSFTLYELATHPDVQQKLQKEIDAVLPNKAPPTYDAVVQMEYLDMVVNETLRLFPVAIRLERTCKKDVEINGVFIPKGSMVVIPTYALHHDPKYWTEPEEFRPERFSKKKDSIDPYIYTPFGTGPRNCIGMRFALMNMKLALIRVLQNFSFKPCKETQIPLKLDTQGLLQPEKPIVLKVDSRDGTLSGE
Chain of CYP2C19 (P33261 whole entry): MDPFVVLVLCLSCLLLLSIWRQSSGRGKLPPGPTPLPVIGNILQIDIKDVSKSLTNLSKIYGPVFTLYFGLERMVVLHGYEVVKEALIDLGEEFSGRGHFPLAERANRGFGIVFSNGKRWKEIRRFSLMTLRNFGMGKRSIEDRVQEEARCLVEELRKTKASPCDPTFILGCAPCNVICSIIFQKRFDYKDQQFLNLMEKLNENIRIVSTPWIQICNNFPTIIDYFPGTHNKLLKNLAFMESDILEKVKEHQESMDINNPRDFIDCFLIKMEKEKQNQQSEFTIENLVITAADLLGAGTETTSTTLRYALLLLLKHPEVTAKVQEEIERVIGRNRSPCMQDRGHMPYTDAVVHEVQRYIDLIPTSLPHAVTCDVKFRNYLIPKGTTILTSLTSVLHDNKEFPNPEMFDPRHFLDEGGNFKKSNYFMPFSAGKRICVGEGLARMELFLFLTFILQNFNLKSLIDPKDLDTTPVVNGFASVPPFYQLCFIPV
Chain of P-gp (P08183 whole entry): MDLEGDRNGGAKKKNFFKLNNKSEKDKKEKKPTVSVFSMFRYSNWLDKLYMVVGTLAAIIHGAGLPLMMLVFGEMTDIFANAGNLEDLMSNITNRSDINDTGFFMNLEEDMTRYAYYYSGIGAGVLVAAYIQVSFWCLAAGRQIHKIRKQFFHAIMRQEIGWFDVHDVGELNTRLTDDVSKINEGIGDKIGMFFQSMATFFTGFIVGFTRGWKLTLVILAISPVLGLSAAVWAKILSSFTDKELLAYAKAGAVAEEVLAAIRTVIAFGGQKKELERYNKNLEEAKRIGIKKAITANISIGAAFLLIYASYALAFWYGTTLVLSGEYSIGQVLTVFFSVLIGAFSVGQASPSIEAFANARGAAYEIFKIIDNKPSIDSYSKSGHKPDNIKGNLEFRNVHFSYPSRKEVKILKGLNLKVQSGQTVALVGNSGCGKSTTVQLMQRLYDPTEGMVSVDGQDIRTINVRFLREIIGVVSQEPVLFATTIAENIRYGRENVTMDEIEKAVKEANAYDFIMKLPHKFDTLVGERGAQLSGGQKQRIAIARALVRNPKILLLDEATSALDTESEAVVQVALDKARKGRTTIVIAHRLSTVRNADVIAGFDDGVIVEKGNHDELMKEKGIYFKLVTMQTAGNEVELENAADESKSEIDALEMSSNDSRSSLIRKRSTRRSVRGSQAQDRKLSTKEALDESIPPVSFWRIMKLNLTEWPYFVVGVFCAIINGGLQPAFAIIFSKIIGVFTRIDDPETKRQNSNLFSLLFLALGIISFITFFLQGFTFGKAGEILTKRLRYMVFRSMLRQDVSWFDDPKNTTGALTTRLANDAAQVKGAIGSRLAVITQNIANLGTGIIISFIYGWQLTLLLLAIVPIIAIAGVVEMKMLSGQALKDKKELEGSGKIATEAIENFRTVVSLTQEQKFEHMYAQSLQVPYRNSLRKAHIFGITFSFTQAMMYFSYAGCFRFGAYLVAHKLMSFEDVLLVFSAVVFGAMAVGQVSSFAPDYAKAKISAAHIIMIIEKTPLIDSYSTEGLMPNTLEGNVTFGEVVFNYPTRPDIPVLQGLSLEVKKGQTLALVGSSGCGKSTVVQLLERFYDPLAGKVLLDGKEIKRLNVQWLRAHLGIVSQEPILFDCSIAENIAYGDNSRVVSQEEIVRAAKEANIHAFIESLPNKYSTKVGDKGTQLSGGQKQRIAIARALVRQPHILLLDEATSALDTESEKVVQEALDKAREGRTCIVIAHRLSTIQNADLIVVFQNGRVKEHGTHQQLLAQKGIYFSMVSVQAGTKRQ

In the case of `C=CC(=O)N(C)CCOc1c(N)ncnc1-c1cc(F)cc(NC(=O)c2ccc(C3CC3)cc2F)c1C` [remibrutinib], the “F (absolute bioavailability)” value ([1]; Observed mean) is reported as 33.8 ± 11.5%, the F inhibited ([1]; Observed mean, bioavailability in the presence of ritonavir) is reported as 80.9% and 80.9 ± 11.5% and the Fg ([1]; Observed mean, from grapefruit juice AUC ratio) is reported as 78.9% and 78.9 ± 15.6%. The Fa ([1]; Observed, calculated Fa = F/Fg/Fh) was 86.9% and 86.9^e %, the Fh ([1]; Observed, calculated Fh = AUCratio,iv/(AUCratio,po * Fg), ritonavir DDI study) was 49.3^d % and the “fm (CYP3A4)” value ([1]; Observed, from i.v. exposure increase with ritonavir) was 40%. For the same compound, the “CYP3A4-mediated hepatic first-pass metabolism (100%-Fh)” value ([1]; calculated) was 50.7%, the “product of Fg and Fh” value ([1]; calculated / clinically determined values) was 39% and the Vd ([1]; human, blood, intravenous) was 0.81 ± 0.22 L/kg. The Vd ([1]; human, blood, iv) was 63.1 L, the clearance ([1]; human, blood, iv, 0.1 mg) was 1170 mL/min and the “systemic CL as share of hepatic blood flow (87 L/h)” value ([1]; human, in vivo) was ~ 80%. It also gave a half-life ([1]; human, oral, 50 mg, remibrutinib alone) of 6.58 h, a half-life ([1]; human, oral, with RTV) of 12.1 h and a half-life ([1]; human, oral, with grapefruit juice) of 7.13 h. The Tmax ([1]; human, 50 mg, median, remibrutinib alone) was 1 h, the Tmax ([1]; human, 50 mg, minimum-maximum, remibrutinib alone) was 0.5 to 2.5 h and the Tmax ([1]; human, median, with RTV) was 0.72 h. The Tmax ([1]; human, median, with grapefruit juice) was 0.73 h, the Tmax ([1]; human, minimum-maximum, with RTV) was 0.5 to 1.5 h and the Tmax ([1]; human, minimum-maximum, with grapefruit juice) was 0.5 to 2 h. For the same compound, the “AUC0-24 h norm by dose” value [1, 7] was 14.2 (21.8%) h*ng/ml/mg, the “AUCinf norm by dose” value [1, 7] was 14.5 (17.9%) h*ng/ml/mg and the “AUClast norm by dose” value [1, 7] was 13.9 (22.3%) h*ng/ml/mg. For the same compound, the “AUC0-24 h norm by dose” value [1, 8] was 23.8 (31.0%) h*ng/ml/mg, the “AUCinf norm by dose” value [1, 8] was 24.8 (33.3%) h*ng/ml/mg and the “AUClast norm by dose” value [1, 8] was 23.5 (31.0%) h*ng/ml/mg. The “AUC0-24 h norm by dose, Ratio period 3 / period 1” value ([1]; i.v., ritonavir vs alone) was 1.67, the “AUCinf norm by dose, Ratio period 3 / period 1” value ([1]; i.v., ritonavir vs alone) was 1.70 and the “AUClast norm by dose, Ratio period 3 / period 1” value ([1]; i.v., ritonavir vs alone) was 1.68. The “Cmax norm by dose, Ratio period 3 / period 1” value ([1]; i.v., ritonavir vs alone) was 0.89, the “AUC0-24 h norm by dose” value [1, 9] was 4.89 ng·h/mL/mg and the “Cmax norm by dose” value [1, 9] was 2.77 ng/mL/mg. The “AUC0-24 h norm by dose” value [1, 10] was 6.28 ng·h/mL/mg, the “Cmax norm by dose” value [1, 10] was 3.27 ng/mL/mg and the “AUC0-24 h norm by dose” value [1, 11] was 20.3 ng·h/mL/mg. For the same compound, the “Cmax norm by dose” value [1, 11] was 9.00 ng/mL/mg, the “AUC0-24 h norm by dose” value [1, 12] was 4.49 (3.83, 5.26) h*ng/ml/mg and the “AUCinf norm by dose” value [1, 12] was 4.66 (3.92, 5.54) h*ng/ml/mg. For the same compound, the “AUClast norm by dose” value [1, 12] was 4.37 (3.73, 5.13) h*ng/ml/mg, the “Cmax norm by dose” value [1, 12] was 2.45 (1.99, 3.02) ng/ml/mg and the “AUC0-24 h norm by dose” value [1, 13] was 5.80 (4.95, 6.80) h*ng/ml/mg. For the same compound, the “AUCinf norm by dose” value [1, 13] was 5.98 (4.97, 7.19) h*ng/ml/mg, the “AUClast norm by dose” value [1, 13] was 5.80 (4.93, 6.81) h*ng/ml/mg and the “Cmax norm by dose” value [1, 13] was 3.03 (2.45, 3.75) ng/ml/mg. The “AUC0-24 h norm by dose” value [1, 14] was 19.2 (16.4, 22.5) h*ng/ml/mg, the “AUCinf norm by dose” value [1, 14] was 20.1 (16.9, 23.8) h*ng/ml/mg and the “AUClast norm by dose” value [1, 14] was 19.7 (16.7, 23.1) h*ng/ml/mg. For the same compound, the “Cmax norm by dose” value [1, 14] was 8.15 (6.59, 10.1) ng/ml/mg, the “AUCinf norm by dose, Ratio period 2 / period 1” value [1, 15] was 1.28 (1.09, 1.51) and the “AUClast norm by dose, Ratio period 2 / period 1” value [1, 15] was 1.33 (1.19, 1.47). For the same compound, the “AUCinf norm by dose, Ratio period 3 / period 1” value [1, 16] was 4.31 (3.76, 4.94), the “AUClast norm by dose, Ratio period 3 / period 1” value [1, 16] was 4.50 (4.05, 4.99) and the “uptake clearance with inhibitors of hepatic uptake transporters” value [2] was “not affected”. The “passive permeability (Papp)” value (Caco-2 cells) was 16.5 10^-6 cm/s, the P-gp substrate (P-gp) was “identified as a P‐gp substrate” and the “fm,CYP (contribution to oxidative hepatic metabolism)” value (“fm,CYP” below) (CYP2C19) was 1%. For the same compound, the “apparent intrinsic affinity (Kmapp)” value (human liver microsomes) was 5.43 µM, the “maximal rate of metabolism (Vmax)” value (human liver microsomes) was 560.7 pmol/min/mg protein and the tolerability ([3]; alone, with grapefruit juice, or with RTV, healthy participants) was “well‐tolerated”. The “SAEs, deaths, high-grade AEs” value ([3]; during the trial) was “No SAEs, deaths, or AEs of high‐grade severity”, the “clinical laboratory evaluations, vital signs, ECG” value ([3]; except isolated AE of mildly increased white blood cell count in one participant) was “no clinically relevant changes” and the “AEs rated grade 1 of all AEs” value ([3]; occurring in 5 [29.4%] participants) was 13/14. The “fm,CYP” value (CYP2B6) was 0.3%, the “AUC ratio day 12 to day 1” value ([4]; declining over dose range 10-600 mg (TMDD effect)) was 4.86 to 1.14 and the “fractional contribution of renal excretion to elimination” value ([4]; humans) was “about 1.8%”. For the same compound, the Vmax (CYP3A4; CYP3A4) was 16.3 pmol/min/pmol CYP, the Km (CYP3A4; read-out: Km,u, CYP3A4, unbound) was 1.51 µM and the “correlation of metabolism rate with CYP3A4/5 activity, R” value (CYP3A4/5; midazolam) was 0.989. The “correlation of metabolism rate with CYP3A4/5 activity, R” value (CYP3A4/5; testosterone) was 0.986, the “fm,CYP” value (CYP3A5) was 0.8% and the “excretion of unchanged remibrutinib into the bile” value [5] was 0.4 % of the dose. For the same compound, the “observed AUCtau” value [6] was 916 ng·h/mL and the “observed Cmax” value [6] was 334 ng/mL.
